Hits are enriched below; roughly 4.4% of the tested compounds scored in any of these assays.
EBI2 block = blocks human EBI2 receptor beta-arrestin signaling; EBI2 beta-arrestin recruitment, luminescence, 7a,25-OHC stimulated; inhibition, % at 5 µM; 360,000 tested, 0.81% active; in the data active = inhibition above about 38%;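 note: enzyme fragment complementation signal reports receptor beta-arrestin coupling in cells; 0% = agonist plus DMSO wells and 100% = wells without agonist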
Target sequence (P32249 whole entry, looked up, the tested form may be a part): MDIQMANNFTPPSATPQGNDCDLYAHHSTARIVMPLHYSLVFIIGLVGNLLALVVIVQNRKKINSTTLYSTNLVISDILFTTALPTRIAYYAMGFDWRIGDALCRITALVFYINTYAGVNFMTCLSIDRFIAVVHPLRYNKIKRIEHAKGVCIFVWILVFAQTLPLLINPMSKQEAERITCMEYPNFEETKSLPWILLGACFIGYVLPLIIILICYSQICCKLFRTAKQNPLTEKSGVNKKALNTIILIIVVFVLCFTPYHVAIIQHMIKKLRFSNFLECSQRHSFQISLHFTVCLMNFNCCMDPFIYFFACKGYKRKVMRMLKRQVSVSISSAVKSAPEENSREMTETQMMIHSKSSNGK
SENP1 FRET inh = inhibitors of human SENP1 SUMO protease catalytic domain; recombinant SENP1 catalytic domain, CyPet-SUMO1-YPet FRET cleavage; AID 624204; Q9P0U3; 360,000 tested, 0.21% active; inhibition, % at 10 µM;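 active = inhibition at least 30% at 10 µM, raw YFP signal under a set limit, fluorescence ratio 0.5 to 1.5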;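 note: 0% = enzyme with DMSO and 100% = no enzyme wells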
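material = recombinant human SENP1 catalytic domain, His6-tagged | quantity = 20 pM enzyme | reagent = 25 nM SUMO1 FRET substrate | compound dosing = 10 µM single point, 0.5% DMSO | timing = 50 min enzyme reaction, room temperature, light-protected | detection = FRET, CFP and YFP emission | control set = no-enzyme low, enzyme-DMSO high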
MPTP block = inhibitors of mitochondrial permeability transition pore. inhibition, % at 10 µM. isolated mouse mitochondria, Ca2+ swelling absorbance, 30 min. 360,000 tested, 1.4% active;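 active = inhibition of 50% or more, scaled per plate between neutral and stimulator controls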;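 note: 0% = DMSO wells given calcium and 100% = 1 mM EGTA wells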
GRIN3A LBD mod = modulators (binders) of human NR3A ligand-binding domain; NR3A LBD differential scanning fluorimetry, Tm shift; 0% = protein alone, 100% = glycine-bound protein; Tm shift relative to glycine control, % at 25 µM; 340,000 tested, 2.5% active; AID 1259313;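 active = melting temperature shift of at least 10% of the positive control shift, at one fixed dose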
Starred values were filed as active, the others as inactive; . = no result shown.

SMILES | EBI2 block | SENP1 FRET inh | MPTP block | GRIN3A LBD mod
Cc1nc2ccc(C(=O)Nc3cccc([N+](=O)[O-])c3)cc2s1 | 14.4 | -0.5 | -1.0 | 20.6*
CC(=O)c1ccc(OCCCC(=O)Nc2cccc(-c3nn[nH]n3)c2)cc1 | 5.9 | 0.9 | 1.5 | -0.4
O=C(CN1C(=O)NC2(CCCCCC2)C1=O)c1ccc(Cl)cc1 | -3.8 | 0.2 | 0.1 | -1.6
Cc1coc2c(C)c3oc(=O)c(CCC(=O)N[C@@H](C)C(=O)N[C@@H](Cc4ccccc4)C(=O)O)c(C)c3cc12 | 1.0 | -30.0 | 1.0 | -0.5
Cc1cc(C)n(CCNC(=O)c2ccco2)n1 | -9.8 | 0.5 | 2.9 | -0.7
COc1ccc(/C=C/C(=O)N2CCOCC2)cc1OC | -3.4 | 1.2 | 0.4 | 0.9
Cc1ccc(NCC(=O)N=Nc2c(O)[nH]c3ccc([N+](=O)[O-])cc23)cc1 | . | . | . | -1.3
O=C(Nc1ccc(S(=O)(=O)N2CCCC2)cc1)c1ccc([N+](=O)[O-])cc1 | -6.2 | 0.1 | -1.5 | 26.6*
Nc1ccccc1Nc1cc(-c2ccccc2)nn1-c1cccc(Cl)c1 | 2.6 | 16.4 | 2.8 | 11.2*
NC(=O)c1ccc(-c2nnn(CC(=O)N(C3CCCC3)C3CCS(=O)(=O)C3)n2)cc1 (stereo unspecified) | 4.3 | -0.1 | -0.3 | 0.1
Cc1c(NC(=O)/C(C#N)=C/c2ccccc2)c(=O)n(-c2ccccc2)n1C | 11.8 | 2.7 | -0.9 | -1.8
COc1ccc(/C=N/NC(=O)c2cc3c(ccc4ccccc43)o2)cc1OC | -8.6 | -1.6 | -0.7 | 20.1*
S=c1nc(NCc2cccc(Cl)c2)c2ccccc2[nH]1 | -8.2 | 1.1 | 1.0 | 14.9*
Cc1ccc2oc(=S)n(C)c2c1 | -13.6 | 2.7 | 0.4 | 1.8
O=C(O)c1cc(N2N=C(C(F)(F)F)/C(=C/C=C/c3ccco3)C2=O)ccc1Cl | -6.7 | 32.8* | 3.5 | 4.8
Cc1c(O)ccc(/C=N/Nc2nc(-c3cccnc3)nc3ccccc23)c1O | -6.0 | -18.6 | 9.6 | 28.8*
Cc1ccc(N2CSC3=C(C#N)C(c4cccs4)CC(=O)N3C2)cc1 (stereo unspecified) | -1.1 | -49.1 | 0.2 | -26.6
Cc1cccc(C(=O)Nc2nc(C)c(C(=O)Nc3ccc4c(c3)CCC4)s2)c1 | -4.5 | -7.0 | 1.3 | 28.1*
O=C(c1cccc(Oc2c(Cl)cccc2[N+](=O)[O-])c1)N1CCCCC1 | -10.5 | 1.9 | -0.1 | 0.8
CCC(C)C(NC(=O)CCC(=O)OCC(=O)[C@@]1(O)CCC2[C@@H]3CCC4=CC(=O)C=C[C@]4(C)C3[C@@H](O)C[C@@]21C)C(=O)O (stereo partly specified) | -8.7 | 0.7 | 0.4 | 6.8
CCN(CC)c1ccc(/C=N/NC(=O)c2cccc(S(=O)(=O)Nc3ccccc3OC)c2)c(O)c1 | 10.7 | -24.3 | 1.9 | 13.8*
CC(C)CC(=O)NC(=S)Nc1nc(-c2ccc(Cl)cc2)cs1 | 10.7 | 1.8 | 5.9 | 29.7*
COc1cc(/C=N/NC(=O)c2cc(-c3cccc(OC(C)C)c3)nc3ccccc23)ccc1O | -10.2 | -2.5 | 3.5 | 11.0*
CCOc1cc(C=C(C(=O)OC)C(=O)OC)ccc1OCc1ccc([N+](=O)[O-])cc1 | 58.6* | -16.6 | -3.1 | -1.0
CCOc1ccc(Cl)cc1-c1cc(C(=O)Nc2cc(OC)c(OC)c(OC)c2)[nH]n1 | 11.5 | 1.4 | 0.6 | .
SMILES | EBI2 block | SENP1 FRET inh | MPTP block | GRIN3A LBD mod
O=C(CSc1ccccn1)C12CC3CC(CC(C3)C1)C2 | 9.6 | 0.8 | 1.1 | 12.5*
COc1ccc(CCNC(=O)CCNC(=O)c2ccco2)cc1OC | -4.5 | 1.5 | -0.1 | -0.6
CC(/C=N/NC(=O)c1nnn(-c2nonc2N)c1C(C)C)=C\c1ccco1 | 0.2 | -2.0 | -1.0 | 18.7*
Cc1cc2occ(CC(=O)N(C)CC(=O)Nc3c(C)cccc3C)c2cc1C | -4.6 | -3.2 | -0.3 | -1.1
Cc1cc(Cl)ccc1OCCCC(=O)N/N=C/c1cccc([N+](=O)[O-])c1 | 13.3 | -1.6 | 5.2 | 19.5*
S=C(Nc1cc(Cl)cc(Cl)c1)N1CCN(c2ccccn2)CC1 | -1.5 | 2.6 | 0.3 | -0.3
O=C(CN1C(=O)S/C(=C\c2ccc(F)cc2)C1=O)Nc1cccc(S(=O)(=O)NCc2ccco2)c1 | 9.2 | -0.9 | -2.5 | 11.4*
CC(=O)NC(CCC(=O)O)C(=O)O (stereo unspecified) | -3.6 | 3.8 | -3.3 | 4.6
COC(=O)CN(c1cc(OC)ccc1OC)S(=O)(=O)c1ccc(OC)c(OC)c1 | -1.4 | 1.8 | 0.7 | 10.2*
CN(CC(=O)Nc1ccccc1C(F)(F)F)C(=O)CSc1nnc(N)s1 | -8.7 | 1.6 | 0.2 | 0.5
COc1ccc(C(=O)O/N=C(\N)c2ccccc2)cc1 | 0.2 | 4.7 | 3.2 | .
Cc1nnc(SCCC(=O)Nc2ccc(F)cc2)s1 | -7.5 | -0.1 | -1.3 | 4.1

Screens (PubChem)
